Measured values reported in ChEMBL document CHEMBL1155945, “Discovery of 2-chloro-N-(4-methoxyphenyl)-N-methylquinazolin-4-amine (EP128265, MPI-0441138) as a potent inducer of apoptosis with high in vivo activity” (J Med Chem, 2008).
The source made the active and inactive calls. The calls are words filed in the database; no cut-off is given here.

What was measured:
[1] = test system: T47D; assay: Induction of apoptosis in human T47D cells assessed as caspase 3 activation after 24 hrs; type: functional, cell-based
Method in brief: (§1)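 A live-cell, high-throughput caspase-3 activator assay was used, with fluorescent caspase-3 substrates in intact cells. EC50 values for caspase activation are the mean ± SEM of three or more experiments.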

[2] = test system: HCT-116; assay: Induction of apoptosis in human HCT116 cells assessed as caspase 3 activation after 24 hrs; type: functional, cell-based; settings: HCT-116, 24 h; method in brief: as §1
[3] = Inhibition of tubulin polymerization
[4] = test system: P388; assay: Cytotoxicity against mouse P388 cells; type: functional, cell-based
Method in brief: (§2)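 Cytotoxicity IC50 was measured in parental P388 cells and in the P388/ADR line, which overexpresses the ABC transporter Pgp-1 (MDR-1). Values are the mean ± SEM of three experiments.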

[5] = test system: P388; assay: Cytotoxicity against adriamycin-resistant mouse P388 cells expressing p-glycoprotein; type: functional, cell-based; method in brief: as §2
[6] = test system: T47D; assay: Growth inhibition of human T47D cells after 48 hrs by CellTiter-Glo assay; type: functional
Method in brief: (§3)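 Cells were exposed continuously to the compound for 48 h at 37 °C. CellTiter-Glo reagent was then added and the samples mixed by agitation. After 10-15 min at room temperature, luminescence was read. GI50 was taken as 50% inhibition of cell proliferation. Values are the mean ± SEM of three experiments.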

[7] = test system: HCT-116; assay: Growth inhibition of human HCT116 cells after 48 hrs by CellTiter-Glo assay; type: functional; settings: HCT-116, 48 h; method in brief: as §3
[8] = Therapeutic index, ratio of MTD for human MX1 cells xenografted crl:Nu/Nu-nuBR mouse to tumor growth inhibition in human MX1 cells xenografted crl:Nu/Nu-nuBR mouse; settings: in vivo
[9] = Toxicity in human MX1 cells xenografted crl:Nu/Nu-nuBR mouse; type: organism-based; settings: in vivo
Method in brief: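 MX-1 human breast tumour xenograft in mice; dosed intravenously once weekly at several dose levels […]. Tolerability was judged by maximum body weight decrease, alongside tumour growth measurement.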

[10] = test system: MX1; assay: Antitumor activity in human MX1 cells xenografted crl:Nu/Nu-nuBR mouse assessed as tumor growth inhibition at 10 mg/kg, iv administered once weekly for 2 weeks; type: functional; settings: MX1, 336 h
[11] = test system: Mus musculus; assay: AUC in C57BL/6 mouse plasma at 2.5 mg/kg, iv; type: ADME, organism-based; set-up: dose 2.5 mg/kg, route intravenous; settings: in vivo
[12] = test system: Mus musculus; assay: Toxicity in human MX1 cells xenografted crl:Nu/Nu-nuBR mouse assessed as decrease in body weight at 10 mg/kg, iv administered once weekly for 2 weeks; type: organism-based; set-up: dose 10 mg/kg, route intravenous; scale not given: the % may be the effect or the level left; settings: in vivo, 336 h
[13] = test system: Mus musculus; assay: AUC in C57BL/6 mouse brain at 2.5 mg/kg, iv; type: ADME, organism-based; set-up: dose 2.5 mg/kg, route intravenous; settings: in vivo
[14] = Displacement of fluorescent labeled colchicine from tubulin at 50 uM
[15] = test system: MX1; assay: Antitumor activity in human MX1 cells xenografted crl:Nu/Nu-nuBR mouse assessed as tumor growth inhibition at 2.5 mg/kg, iv administered once a day for 5 days for 2 weeks; type: functional
[16] = test system: PC-3; assay: Antitumor activity in human PC3 cells xenografted crl:Nu/Nu-nuBR mouse assessed as tumor growth inhibition at 10 mg/kg, iv administered once weekly for 2 weeks; type: functional, organism-based; set-up: dose 10 mg/kg

For `COc1ccc(CN(C)c2nc(Cl)nc3ccccc23)cc1`, which EC50 [1] is on record?
The EC50 was 68 nM.

And the EC50 [2]?
Its EC50 is 120 nM.

Which EC50 [1] does the source give for `Cc1ccc(N(C)c2nc(Cl)nc3ccccc23)cc1` here?
The EC50 was 15 nM.

What about the EC50 [2] of the same compound?
Its EC50 is 21 nM.

Which results are given for `COc1ccc(N(C)c2nc(Cl)nc3ccccc23)cc1OC`?
EC50 [1]: 9 nM; EC50 [2]: 15 nM

Which EC50 [1] does the source give for `COc1ccc(Nc2nc(Cl)nc3ccccc23)cc1` here?
Its EC50 is > 10000 nM.

What about the EC50 [2] of the same compound?
The EC50 was > 10000 nM.

Which EC50 [1] does the source give for `COc1ccc(N(C)c2nc(Cl)nc3cc(Cl)ccc23)cc1` here?
The EC50 was 300 nM.

What about the EC50 [2] of the same compound?
The EC50 was 350 nM.

With `CN(c1ccc([N+](=O)[O-])cc1)c1nc(Cl)nc2ccccc12` as the compound, how does the EC50 [1] read?
Its EC50 is 770 nM.

And the EC50 [2]?
The EC50 was 1400 nM.

Which EC50 [1] does the source give for `CN(c1ccccc1)c1nc(Cl)nc2ccccc12` here?
Its EC50 is 210 nM.

And the EC50 [2]?
Its EC50 is 300 nM.

What does the source list for `CN(c1ccc(OC(F)(F)F)cc1)c1nc(Cl)nc2ccccc12`?
EC50 [1]: 49 nM; EC50 [2]: 59 nM

What does the source list for `COc1ccc(Nc2nc(Cl)nc3cc(OC)c(OC)cc23)cc1`?
EC50 [1]: > 10000 nM; EC50 [2]: > 10000 nM

Which EC50 [1] does the source give for `CN(c1ccc(Oc2ccccc2)cc1)c1nc(Cl)nc2ccccc12` here?
Its EC50 is > 10000 nM.

What about the EC50 [2] of the same compound?
The EC50 was > 10000 nM.

What does the source list for `CN(c1ccc(Cl)cc1)c1nc(Cl)nc2ccccc12`?
EC50 [1]: 68 nM; EC50 [2]: 72 nM

With `CCN(c1ccc(OC)cc1)c1nc(Cl)nc2ccccc12` as the compound, how does the EC50 [1] read?
Its EC50 is 39 nM.

What about the EC50 [2] of the same compound?
The EC50 was 49 nM.

With `COc1cc2c(c(OC)c1OC)-c1ccc(OC)c(=O)cc1[C@@H](NC(C)=O)CC2` [COLCHICINE] as the compound, how does the IC50 [3] read?
The IC50 was 500 nM.

What does the source list for `COc1ccc(Oc2ncnc3ccccc23)cc1`?
EC50 [1]: > 10000 nM; EC50 [2]: > 10000 nM

What does the source list for `CN(c1ccc2c(c1)OCO2)c1nc(Cl)nc2ccccc12`?
EC50 [1]: 31 nM; EC50 [2]: 65 nM

For `CC[C@]1(O)C[C@@H]2CN(CCc3c([nH]c4ccccc34)[C@@](C(=O)OC)(c3cc4c(cc3OC)N(C)[C@H]3[C@@](O)(C(=O)OC)[C@H](OC(C)=O)[C@]5(CC)C=CCN6CC[C@]43[C@@H]65)C2)C1` [VINBLASTINE], which IC50 [4] is on record?
Its IC50 is 0.6 nM.

What about the IC50 [5] of the same compound?
The IC50 was 27 nM.

Which IC50 [4] does the source give for `CC(=O)O[C@@]12CO[C@@H]1C[C@H](O)[C@@]1(C)C(=O)[C@H](O)C3=C(C)[C@@H](OC(=O)[C@H](O)[C@@H](NC(=O)OC(C)(C)C)c4ccccc4)C[C@@](O)([C@@H](OC(=O)c4ccccc4)[C@H]21)C3(C)C` [DOCETAXEL] here?
Its IC50 is 2 nM.

And the IC50 [5]?
Its IC50 is 277 nM.

Which results are given for `CN(c1ccc(O)cc1)c1nc(Cl)nc2ccccc12`?
EC50 [1]: 85 nM; EC50 [2]: 120 nM

Which EC50 [1] does the source give for `COc1ccc(N(C)c2ncnc3ccccc23)cc1` here?
Its EC50 is 6 nM.

What about the EC50 [2] of the same compound?
The EC50 was 8 nM.

Which GI50 [6] does the source give for `COc1ccc(N(C)c2nc(Cl)nc3ccccc23)cn1` here?
The GI50 was 37 nM.

What about the GI50 [7] of the same compound?
The GI50 was 40 nM.

What about the EC50 [1] of the same compound?
The EC50 was 17 nM.

And the EC50 [2]?
The EC50 was 29 nM.

With `COc1cccc(N(C)c2nc(Cl)nc3ccccc23)c1OC` as the compound, how does the EC50 [1] read?
The EC50 was 680 nM.

And the EC50 [2]?
The EC50 was 1110 nM.

Which results are given for `CCOc1ccc(N(C)c2nc(Cl)nc3ccccc23)cc1`?
EC50 [1]: 5 nM; EC50 [2]: 5 nM

With `COc1ccc(N(C)c2nc(Cl)nc3cc(OC)c(OC)cc23)cc1` as the compound, how does the EC50 [1] read?
The EC50 was 590 nM.

And the EC50 [2]?
Its EC50 is 970 nM.

For `COc1ccc(N(C)c2nc(Cl)nc3ccccc23)cc1`, which GI50 [6] is on record?
Its GI50 is 1 nM.

And the selectivity ratio [8]?
Its selectivity ratio is 2.5.

And the MTD [9]?
The MTD was 25 mg/kg.

And the inhibition in vivo at 10 mg/kg [10]?
The inhibition in vivo at 10 mg/kg was > 95%.

And the AUC [11]?
The AUC was 669 ng/mL.

What about the Activity [12] of the same compound?
Its Activity is < 10%.

And the GI50 [7]?
Its GI50 is 2 nM.

What about the IC50 [4] of the same compound?
Its IC50 is 2.1 nM.

What about the AUC [13] of the same compound?
Its AUC is 20563 ng/mL.

What about the IC50 [3] of the same compound?
Its IC50 is < 400 nM.

And the IC50 [5]?
The IC50 was 2.2 nM.

And the Activity [14]?
Its Activity is “Active”.

And the inhibition in vivo at 2.5 mg/kg [15]?
The inhibition in vivo at 2.5 mg/kg was 90%.

What about the Activity [16] of the same compound?
Its Activity is “Active”.

What does the source list for `COc1ccc(N(C)c2nc(Cl)nc3ccc(Cl)cc23)cc1`?
EC50 [1]: 10 nM; EC50 [2]: 13 nM

What does the source list for `COc1cccc(N(C)c2nc(Cl)nc3ccccc23)c1`?
EC50 [1]: 25 nM; EC50 [2]: 31 nM

What does the source list for `COc1ccccc1N(C)c1nc(Cl)nc2ccccc12`?
EC50 [1]: 4440 nM; EC50 [2]: > 10000 nM

With `COc1ccc(N(C)c2nc(NC/C=C(\C)CCC=C(C)C)nc3ccccc23)cc1` as the compound, how does the GI50 [6] read?
The GI50 was 850 nM.

What about the GI50 [7] of the same compound?
Its GI50 is 350 nM.
